Source: PMC4220649 (Blood Cancer Journal, 2014)
Entries after “also recorded” stand apart in the source; their conditions may differ. Where two headings read alike, the source gives them in different places.

Tested on: patients with relapsed/refractory lymphoma
Type: in vivo, human
Conditions: for Drug-related AE: Skin/SC tissue disorders / Drug-related grade ⩾3 AE: Skin/SC tissue disorders: MedDRA SOC
How it was run: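 Open-label phase 1 in patients with relapsed/refractory lymphoma after ⩾2 prior therapies. Dosing started at one patient per level with doubling from 0.125 to 1.0 mg/m2, then followed a 3+3 schema up to 3.11 mg/m2. DLTs were assessed in cycle 1, and AEs were graded by NCI-CTCAE v3.0.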

CC(C)C[C@H](NC(=O)CNC(=O)c1cc(Cl)ccc1Cl)B(O)O [ixazomib]
DLTs in cycle 1 (1.76 mg/m^2 cohort): one grade 4 neutropenia
DLTs in cycle 1 (2.34 mg/m^2 cohort): DLTs occurred in one of six DLT-evaluable patients
DLTs in cycle 1 (3.11 mg/m^2 cohort): two DLTs occurred in four DLT-evaluable patients
Patients who reported DLTs (DLT-evaluable population, 28 patients): Four
MTD (maximum tolerated dose) (IV, days 1, 8 and 15 of 28-day cycles): 2.34 mg/m^2
Drug-related AE: Skin/SC tissue disorders (all doses, Total (n=30)): 8 (27) n (%)
Drug-related grade ⩾3 AE: Skin/SC tissue disorders (all doses, Total (n=30)): 2 (7) n (%)
Drug-related AE: Skin/SC tissue disorders (dose 1.4 mg/m^2 (n=4)): 1 n
Drug-related grade ⩾3 AE: Skin/SC tissue disorders (dose 1.4 mg/m^2 (n=4)): 0 n
Drug-related AE: Skin/SC tissue disorders (dose 1.76 mg/m^2 (n=7)): 2 n
Drug-related grade ⩾3 AE: Skin/SC tissue disorders (dose 1.76 mg/m^2 (n=7)): 0 n
Drug-related AE: Skin/SC tissue disorders (dose 2.34 mg/m^2 (n=10)): 4 n
Drug-related grade ⩾3 AE: Skin/SC tissue disorders (dose 2.34 mg/m^2 (n=10)): 1 n
Drug-related AE: Skin/SC tissue disorders (dose 3.11 mg/m^2 (n=5)): 0 n
Drug-related grade ⩾3 AE: Skin/SC tissue disorders (dose 3.11 mg/m^2 (n=5)): 0 n
Drug-related AE: Skin/SC tissue disorders (dose 0.125–1.0 mg/m^2 (n=4)): 1 n
Drug-related grade ⩾3 AE: Skin/SC tissue disorders (dose 0.125–1.0 mg/m^2 (n=4)): 1 n
Patients with grade ⩾3 neutropenia who required growth factor support (all doses): 2/6
Patients with grade ⩾3 thrombocytopenia who required platelet transfusions (all doses): 0/4
Drug-related AE: Abdominal pain (all doses, Total (n=30)): 5 (17) n (%)
Drug-related AE: Any AE (all doses, Total (n=30)): 30 (100) n (%)
Drug-related AE: Arthralgia (all doses, Total (n=30)): 3 (10) n (%)
Drug-related AE: Chills (all doses, Total (n=30)): 4 (13) n (%)
Drug-related AE: Constipation (all doses, Total (n=30)): 3 (10) n (%)
Drug-related AE: Cough (all doses, Total (n=30)): 4 (13) n (%)
Drug-related AE: Decreased appetite (all doses, Total (n=30)): 6 (20) n (%)
Drug-related AE: Decreased platelet count (all doses, Total (n=30)): 3 (10) n (%)
Drug-related AE: Diarrhea (all doses, Total (n=30)): 10 (33) n (%)
Drug-related AE: Dysgeusia (all doses, Total (n=30)): 4 (13) n (%)
Drug-related AE: Fatigue (all doses, Total (n=30)): 13 (43) n (%)
Drug-related AE: Headache (all doses, Total (n=30)): 6 (20) n (%)
Drug-related AE: Hypokalemia (all doses, Total (n=30)): 4 (13) n (%)
Drug-related AE: Lymphopenia (all doses, Total (n=30)): 4 (13) n (%)
Drug-related AE: Nausea (all doses, Total (n=30)): 8 (27) n (%)
Drug-related AE: Neutropenia (all doses, Total (n=30)): 6 (20) n (%)
Drug-related AE: Oral herpes (all doses, Total (n=30)): 4 (13) n (%)
Drug-related AE: Pain in extremity (all doses, Total (n=30)): 3 (10) n (%)
Drug-related AE: Paresthesia (all doses, Total (n=30)): 3 (10) n (%)
Drug-related AE: Peripheral edema (all doses, Total (n=30)): 4 (13) n (%)
Drug-related AE: Pyrexia (all doses, Total (n=30)): 5 (17) n (%)
Drug-related AE: Thrombocytopenia (all doses, Total (n=30)): 8 (27) n (%)
Drug-related AE: Vomiting (all doses, Total (n=30)): 8 (27) n (%)
Drug-related grade ⩾3 AE: Any grade ⩾3 AE (all doses, Total (n=30)): 14 (47) n (%)
Drug-related grade ⩾3 AE: Dehydration (all doses, Total (n=30)): 2 (7) n (%)
Drug-related grade ⩾3 AE: Diarrhea (all doses, Total (n=30)): 3 (10) n (%)
Drug-related grade ⩾3 AE: Lymphopenia (all doses, Total (n=30)): 2 (7) n (%)
Drug-related grade ⩾3 AE: Neutropenia (all doses, Total (n=30)): 6 (20) n (%)
Drug-related grade ⩾3 AE: Thrombocytopenia (all doses, Total (n=30)): 4 (13) n (%)
AEs of Skin and subcutaneous tissue disorders (MedDRA System Organ Class), patients (all doses, n=30): 27%
Drug-related AE: diarrhea, patients (all doses, n=30): 33%
Drug-related AE: fatigue, patients (all doses, n=30): 43%
Drug-related AE: nausea, patients (all doses, n=30): 27%
Drug-related AE: thrombocytopenia, patients (all doses, n=30): 27%
Drug-related AE: vomiting, patients (all doses, n=30): 27%
Drug-related grade ⩾3 AE: diarrhea, patients (all doses, n=30): 10%
Drug-related grade ⩾3 AE: neutropenia, patients (all doses, n=30): 20%
Drug-related grade ⩾3 AE: thrombocytopenia, patients (all doses, n=30): 13%
Drug-related rash, patients (all doses, n=30): 17%
Grade ⩾3 PN (all doses, n=30): no grade ⩾3 events were reported; also recorded: no patient had grade ⩾3 PN
Patients who experienced serious AEs (all doses, n=30): Eight
Patients with drug-related grade ⩾3 AEs (all doses, n=30): 47%
Discontinuation of ixazomib due to AEs (all doses, n=30, data cut-off 1 March 2013): 10%
Patients with grade ⩾3 AEs (all-cause, all doses, n=30): 73%
Drug-related AE: Abdominal pain (dose 1.4 mg/m^2 (n=4)): 0 n
Drug-related AE: Any AE (dose 1.4 mg/m^2 (n=4)): 4 n
Drug-related AE: Arthralgia (dose 1.4 mg/m^2 (n=4)): 0 n
Drug-related AE: Chills (dose 1.4 mg/m^2 (n=4)): 0 n
Drug-related AE: Constipation (dose 1.4 mg/m^2 (n=4)): 0 n
Drug-related AE: Cough (dose 1.4 mg/m^2 (n=4)): 0 n
Drug-related AE: Decreased appetite (dose 1.4 mg/m^2 (n=4)): 1 n
Drug-related AE: Decreased platelet count (dose 1.4 mg/m^2 (n=4)): 0 n
Drug-related AE: Diarrhea (dose 1.4 mg/m^2 (n=4)): 0 n
Drug-related AE: Dysgeusia (dose 1.4 mg/m^2 (n=4)): 1 n
Drug-related AE: Fatigue (dose 1.4 mg/m^2 (n=4)): 2 n
Drug-related AE: Headache (dose 1.4 mg/m^2 (n=4)): 0 n
Drug-related AE: Hypokalemia (dose 1.4 mg/m^2 (n=4)): 0 n
Drug-related AE: Lymphopenia (dose 1.4 mg/m^2 (n=4)): 1 n
Drug-related AE: Nausea (dose 1.4 mg/m^2 (n=4)): 1 n
Drug-related AE: Neutropenia (dose 1.4 mg/m^2 (n=4)): 1 n
Drug-related AE: Oral herpes (dose 1.4 mg/m^2 (n=4)): 1 n
Drug-related AE: Pain in extremity (dose 1.4 mg/m^2 (n=4)): 0 n
Drug-related AE: Paresthesia (dose 1.4 mg/m^2 (n=4)): 1 n
Drug-related AE: Peripheral edema (dose 1.4 mg/m^2 (n=4)): 0 n
Drug-related AE: Pyrexia (dose 1.4 mg/m^2 (n=4)): 0 n
Drug-related AE: Thrombocytopenia (dose 1.4 mg/m^2 (n=4)): 2 n
Drug-related AE: Vomiting (dose 1.4 mg/m^2 (n=4)): 0 n
Drug-related grade ⩾3 AE: Any grade ⩾3 AE (dose 1.4 mg/m^2 (n=4)): 3 n
Drug-related grade ⩾3 AE: Dehydration (dose 1.4 mg/m^2 (n=4)): 0 n
Drug-related grade ⩾3 AE: Diarrhea (dose 1.4 mg/m^2 (n=4)): 0 n
Drug-related grade ⩾3 AE: Lymphopenia (dose 1.4 mg/m^2 (n=4)): 0 n
Drug-related grade ⩾3 AE: Neutropenia (dose 1.4 mg/m^2 (n=4)): 1 n
Drug-related grade ⩾3 AE: Thrombocytopenia (dose 1.4 mg/m^2 (n=4)): 1 n
Drug-related AE: Abdominal pain (dose 1.76 mg/m^2 (n=7)): 1 n
Drug-related AE: Any AE (dose 1.76 mg/m^2 (n=7)): 7 n
Drug-related AE: Arthralgia (dose 1.76 mg/m^2 (n=7)): 0 n
Drug-related AE: Chills (dose 1.76 mg/m^2 (n=7)): 2 n
Drug-related AE: Constipation (dose 1.76 mg/m^2 (n=7)): 0 n
Drug-related AE: Cough (dose 1.76 mg/m^2 (n=7)): 2 n
Drug-related AE: Decreased appetite (dose 1.76 mg/m^2 (n=7)): 1 n
Drug-related AE: Decreased platelet count (dose 1.76 mg/m^2 (n=7)): 1 n
Drug-related AE: Diarrhea (dose 1.76 mg/m^2 (n=7)): 3 n
Drug-related AE: Dysgeusia (dose 1.76 mg/m^2 (n=7)): 2 n
Drug-related AE: Fatigue (dose 1.76 mg/m^2 (n=7)): 4 n
Drug-related AE: Headache (dose 1.76 mg/m^2 (n=7)): 2 n
Drug-related AE: Hypokalemia (dose 1.76 mg/m^2 (n=7)): 1 n
Drug-related AE: Lymphopenia (dose 1.76 mg/m^2 (n=7)): 0 n
Drug-related AE: Nausea (dose 1.76 mg/m^2 (n=7)): 3 n
Drug-related AE: Neutropenia (dose 1.76 mg/m^2 (n=7)): 1 n
Drug-related AE: Oral herpes (dose 1.76 mg/m^2 (n=7)): 1 n
Drug-related AE: Pain in extremity (dose 1.76 mg/m^2 (n=7)): 0 n
